Reference: ChEMBL document CHEMBL1157100, “The alkyl-connected 2-amino-6-vinylpurine (AVP) crosslinking agent for improved selectivity to the cytosine base in RNA” (Bioorg Med Chem, 2010)
Active and inactive are the calls of the source. The rule behind the calls is not given here.

Test system: Nucleic Acid
Experiment: Binding affinity to FAM-tagged 27 mer RNA hairpin loop assessed as crosslinking at 10 uM by PAGE
Format: nucleic-acid assay
Summary of the method: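 Reactive ODN at 10 µM with 1 µM FAM-labeled target DNA or RNA in 100 mM NaCl, 50 mM MES pH 5 plus RNase OUT, mixed at 0 °C and then incubated at 37 °C. Reactions were stopped at set times with formamide/EDTA/bromophenol blue buffer. Products were resolved on 15% denaturing polyacrylamide gel with 7 M urea, and FAM band intensities were quantified to give crosslinking yield.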

| Activity | SMILES |
| --- | --- |
| Active | CSCCc1nc(N)nc2c1ncn2CC[C@H]1C[C@H](OP(=O)(O)OC[C@H]2O[C@@H](n3cc(C)c(=O)[nH]c3=O)C[C@@H]2OP(=O)(O)OC[C@H]2O[C@@H](n3cnc4c(N)ncnc43)[C@H](O)[C@@H]2OP(=O)(O)OC[C@H]2O[C@@H](n3cc(C)c(=O)[nH]c3=O)C[C@@H]2OP(CCC#N)N(C(C)C)C(C)C)[C@@H](COP(=O)(O)O[C@H]2C[C@H](n3cc(C)c(=O)[nH]c3=O)O[C@@H]2COP(=O)(O)O[C@H]2C[C@H](n3cc(C)c(=O)[nH]c3=O)O[C@@H]2COP(=O)(O)O[C@H]2[C@@H](O)[C@H](n3cnc4c(N)ncnc43)O[C@@H]2COP(=O)(O)O[C@H]2[C@@H](O)[C@H](n3cnc4c(N)ncnc43)O[C@@H]2COP(=O)(O)O[C@H]2[C@@H](O)[C@H](n3cnc4c(N)ncnc43)O[C@@H]2COP(=O)(O)O[C@H]2[C@@H](O)[C@H](n3ccc(N)nc3=O)O[C@@H]2COP(=O)(O)O[C@H]2C[C@H](n3cc(C)c(=O)[nH]c3=O)O[C@@H]2COP(=O)(O)O[C@H]2[C@@H](O)[C@H](n3cnc4c(N)ncnc43)O[C@@H]2COP(=O)(O)O[C@H]2[C@@H](O)[C@H](n3cnc4c(=O)[nH]c(N)nc43)O[C@@H]2COP(=O)(O)O[C@H]2C[C@H](n3cc(C)c(=O)[nH]c3=O)O[C@@H]2COP(=O)(O)O[C@H]2[C@@H](O)[C@H](n3ccc(N)nc3=O)O[C@@H]2COP(=O)(O)O[C@H]2[C@@H](O)[C@H](n3cnc4c(N)ncnc43)O[C@@H]2COP(=O)(O)O[C@H]2C[C@H](n3cc(C)c(=O)[nH]c3=O)O[C@@H]2COP(=O)(O)O[C@H]2[C@@H](O)[C@H](n3cnc4c(N)ncnc43)O[C@@H]2COP(=O)(O)O[C@H]2C[C@H](n3cc(C)c(=O)[nH]c3=O)O[C@@H]2CO)O1 (some centres not stated) |
| inactive | CSCCc1nc(N)nc2c1ncn2[C@H]1C[C@H](OP(=O)(O)OC[C@H]2O[C@@H](n3cc(C)c(=O)[nH]c3=O)C[C@@H]2OP(=O)(O)OC[C@H]2O[C@@H](n3cnc4c(N)ncnc43)[C@H](O)[C@@H]2OP(=O)(O)OC[C@H]2O[C@@H](n3cc(C)c(=O)[nH]c3=O)C[C@@H]2OP(CCC#N)N(C(C)C)C(C)C)[C@@H](COP(=O)(O)O[C@H]2C[C@H](n3cc(C)c(=O)[nH]c3=O)O[C@@H]2COP(=O)(O)O[C@H]2C[C@H](n3cc(C)c(=O)[nH]c3=O)O[C@@H]2COP(=O)(O)O[C@H]2[C@@H](O)[C@H](n3cnc4c(N)ncnc43)O[C@@H]2COP(=O)(O)O[C@H]2[C@@H](O)[C@H](n3cnc4c(N)ncnc43)O[C@@H]2COP(=O)(O)O[C@H]2[C@@H](O)[C@H](n3cnc4c(N)ncnc43)O[C@@H]2COP(=O)(O)O[C@H]2[C@@H](O)[C@H](n3ccc(N)nc3=O)O[C@@H]2COP(=O)(O)O[C@H]2C[C@H](n3cc(C)c(=O)[nH]c3=O)O[C@@H]2COP(=O)(O)O[C@H]2[C@@H](O)[C@H](n3cnc4c(N)ncnc43)O[C@@H]2COP(=O)(O)O[C@H]2[C@@H](O)[C@H](n3cnc4c(=O)[nH]c(N)nc43)O[C@@H]2COP(=O)(O)O[C@H]2C[C@H](n3cc(C)c(=O)[nH]c3=O)O[C@@H]2COP(=O)(O)O[C@H]2[C@@H](O)[C@H](n3ccc(N)nc3=O)O[C@@H]2COP(=O)(O)O[C@H]2[C@@H](O)[C@H](n3cnc4c(N)ncnc43)O[C@@H]2COP(=O)(O)O[C@H]2C[C@H](n3cc(C)c(=O)[nH]c3=O)O[C@@H]2COP(=O)(O)O[C@H]2[C@@H](O)[C@H](n3cnc4c(N)ncnc43)O[C@@H]2COP(=O)(O)O[C@H]2C[C@H](n3cc(C)c(=O)[nH]c3=O)O[C@@H]2CO)O1 (some centres not stated) |
